Screening results from PubChem.
Only some compounds are listed: those with a hit (about 4% of all), similar ones and a draw of the others.
WT yeast gro inh: growth inhibition of WT yeast, mitochondrial fusion screen. AID 1362. 190,000 compounds, 2.1% hits. mitochondrial fusion phenotypic screen, WT strain. inhibition, % at 10 µM; in the data active = inhibition above about 58%; tested in S. cerevisiae
Pf gametocyte: inhibitors of late stage P. falciparum gametocyte viability; P. falciparum stage V gametocytes, ATP luminescence, 24 h; inhibition, % at 10.9 µM; 150,000 compounds, 0.065% hits; AID 743093;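 active = inhibition above the mean plus 3 SD of compounds within the control limits, set per campaign, cut at about 38% in these data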;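 also: 0% = DMSO wells and 100% = medium only without gametocytes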
MT stabilize HCS: microtubule stabilizers in HeLa cells. HeLa tubulin immunostaining HCS, 24 h; share of cells brighter than vehicle mean+2SD. % tubulin-high responders, % at 10 µM. 200,000 compounds, 0.83% hits;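 active = plate Z-score above 3 for both tubulin-high and condensed-nucleus cell shares, with cell loss under 80%, at 10 µM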;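 also: anti alpha tubulin signal scored within the nucleus-defined area of each cell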
KCC2 mod: KCC2 (human) Cl- transport modulation | 190,000 compounds, 2.2% hits | KCC2 cells, thallium flux FluoZin-2 fluorescence | AID 1456 | B-score of Tl+ flux slope (higher = more flux/activation; lower = inhibition) at 10 µM;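 active = thallium flux slope and its plate-corrected score both differing from the plate sample mean at a set confidence after two filtering rounds, in either direction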;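 also: slope of fluorescence scaled to starting intensity during 10 to 20 s after thallium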
Target sequence (Q9H2X9 whole entry, looked up): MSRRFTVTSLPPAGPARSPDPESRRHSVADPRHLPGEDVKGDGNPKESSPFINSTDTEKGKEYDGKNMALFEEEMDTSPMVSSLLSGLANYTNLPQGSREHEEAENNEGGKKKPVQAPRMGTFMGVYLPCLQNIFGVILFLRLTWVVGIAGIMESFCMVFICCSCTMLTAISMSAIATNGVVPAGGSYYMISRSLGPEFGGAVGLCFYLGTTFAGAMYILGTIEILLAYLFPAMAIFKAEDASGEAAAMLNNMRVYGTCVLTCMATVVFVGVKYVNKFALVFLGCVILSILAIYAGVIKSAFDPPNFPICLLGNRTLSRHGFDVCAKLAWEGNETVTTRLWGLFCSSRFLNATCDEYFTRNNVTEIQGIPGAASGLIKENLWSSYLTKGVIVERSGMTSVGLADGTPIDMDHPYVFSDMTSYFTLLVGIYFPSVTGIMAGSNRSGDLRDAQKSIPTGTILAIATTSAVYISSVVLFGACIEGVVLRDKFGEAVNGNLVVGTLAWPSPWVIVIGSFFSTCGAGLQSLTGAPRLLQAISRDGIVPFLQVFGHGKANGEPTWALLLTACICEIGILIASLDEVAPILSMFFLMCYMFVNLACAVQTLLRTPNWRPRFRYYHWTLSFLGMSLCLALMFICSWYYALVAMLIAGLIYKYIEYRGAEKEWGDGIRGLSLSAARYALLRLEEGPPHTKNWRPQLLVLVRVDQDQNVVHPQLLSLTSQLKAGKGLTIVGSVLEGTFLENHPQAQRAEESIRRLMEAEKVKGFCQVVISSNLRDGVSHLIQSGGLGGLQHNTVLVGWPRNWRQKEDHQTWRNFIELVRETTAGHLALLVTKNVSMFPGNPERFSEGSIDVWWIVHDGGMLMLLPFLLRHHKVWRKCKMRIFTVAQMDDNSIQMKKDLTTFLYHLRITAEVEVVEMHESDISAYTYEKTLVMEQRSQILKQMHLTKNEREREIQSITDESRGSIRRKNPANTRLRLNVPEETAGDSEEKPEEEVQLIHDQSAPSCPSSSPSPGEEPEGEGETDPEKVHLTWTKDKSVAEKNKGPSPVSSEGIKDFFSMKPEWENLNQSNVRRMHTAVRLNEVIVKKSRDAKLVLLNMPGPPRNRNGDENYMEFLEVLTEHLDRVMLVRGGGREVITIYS
bCat nuc transl: alters nuclear translocation of beta-catenin in HeLa cells; immunofluorescence imaging; nuclear translocation activity, % at 5 µM; 190,000 compounds, 0.3% hits;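 active = nuclear translocation activity above 50% at 5 µM, with a well cell count of 50 or more; inconclusive = wells under 50 cells across six images, flagged as toxic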;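 also: per-cell ratio of nuclear to cytoplasmic median beta-catenin stain intensity; plate controls were DMSO negative control for no effect and GSK-3 inhibitor IX positive control for full effect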
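Test system: HeLa cells, endogenous beta-catenin; Compound: single 5 µM dose plus 0.02–20 µM confirmation series; Times: compound exposure 24 h at 37°C; Signal: fluorescence imaging of beta-catenin antibody stain plus DAPI; Read-out: % activation, nuclear-to-cytoplasmic median beta-catenin signal ratio per cell.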
KCC2 sec1: KCC2 (human) modulation, secondary assay | shares compounds with KCC2 mod | HEK293-KCC2, thallium flux, FluoZin2 fluorescence; stronger effect = higher value | normalised thallium flux (F/F0 slope) at 10 µM | 3,700 compounds, 15% hits;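 active = thallium flux slope above the same plate's solvent-only control mean plus 3 SD; inconclusive = the two replicate wells disagree; inactive = no significant difference from solvent-only control wells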
KCC2 bumet counter: thallium flux persisting under bumetanide in KCC2 cells, counter-screen secondary assay | shares compounds with KCC2 mod | HEK293-KCC2 + bumetanide/ouabain, thallium flux FluoZin2; stronger effect = higher value | normalized thallium flux at 10 µM | 3,700 compounds, 49% hits;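 active = thallium entry rate above the same plate's blocked-transporter control wells by more than 3 SD; inconclusive = the two repeat wells disagree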;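 also: raw slope of fluorescence over initial fluorescence between 10 and 20 s after thallium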
KCC2 sec2: KCC2 (human) modulation, second secondary assay. AID 1715. 3,700 compounds, 23% hits. shares compounds with KCC2 mod. normalized thallium flux at 10 µM. HEK293-KCC2, thallium flux FluoZin2 fluorescence; actives lie on both sides; F/F0 rise rate, 10–20 s post-thallium;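 active = thallium flux slope more than 3 SD above or below the plate's solvent-only control mean, mostly below; inconclusive = the two repeat wells disagreed; inactive = no significant shift from solvent-only controls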;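 also: raw slope with 0.1% DMSO as baseline and bumetanide as block control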
HEK counter1: counter-screen for KCC2 modulators: effect in parental HEK293 cells; thallium flux FluoZin2, ouabain; baseline-ratio fluorescence slope, 10–20 s after thallium; 3,700 compounds, 46% hits; thallium flux rate (normalised fluorescence) at 10 µM; shares compounds with KCC2 mod;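 active = thallium flux rate significantly above the same plate's solvent-only control wells, beyond their mean plus 3 SD; inconclusive = the two replicate wells gave conflicting results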
KCC2 retest ouab: confirmation of human KCC2 modulators with ouabain; shares compounds with KCC2 mod; HEK293-KCC2, thallium flux FluoZin2 fluorescence; bidirectional: low = inhibitor, high = activator; raw Tl+ flux slope (below DMSO = inhibition, above = activation) at 10 µM; 3,700 compounds, 48% hits; AID 1717;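 active = thallium flux slope beyond 3 SD from same-plate DMSO control mean in most replicates, usually higher, sometimes lower; inconclusive = repeat tests gave conflicting results; inactive = no significant difference from controls in most replicates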;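 also: slope of initial-normalized fluorescence between seconds 10 and 20 after thallium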
HEK293 Tl flux2: acts in parental HEK cells, second KCC2 counter-screen | 3,700 compounds, 33% hits | HEK293 parental, thallium flux FluoZin-2 fluorescence slope | thallium flux slope at 10 µM | shares compounds with KCC2 mod;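 active = thallium flux slope above the same plate's solvent-control mean plus 3 SD in both duplicate wells; inconclusive = duplicate wells that disagreed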;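 also: run without ouabain in cells lacking the KCC2 cotransporter; slope of fluorescence scaled to its starting value between 10 and 20 s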
* marks the source's active call; other numbers are inactive results; ? = inconclusive; · = not tested or not shown.

SMILES | WT yeast gro inh | Pf gametocyte | MT stabilize HCS | KCC2 mod | bCat nuc transl | KCC2 sec1 | KCC2 bumet counter | KCC2 sec2 | HEK counter1 | KCC2 retest ouab | HEK293 Tl flux2
Cn1cc(/C=C2\SC(=O)NC2=S)c2ccccc21 | 2 | -2 | 4 | 21* | 0 | 0.013* | 0.028* | 0.03 | 0.018* | 0.034* | ?
S=c1[nH]nc(-c2cccs2)n1C1CCCCC1 | · | 18 | · | 11* | -2 | 0.011 | 0.016* | 0.036 | 0.013* | 0.026* | ?
CCOC(=O)Cc1csc(NC(=S)NC(=O)c2ccc([N+](=O)[O-])cc2)n1 | 3 | 3 | 2 | 9.8* | 0 | 0.016* | 0.036* | 0.033 | 0.025* | 0.041* | 0.012
CC(=O)Oc1ccc(C(c2ccc(OC(C)=O)cc2)c2ccccn2)cc1 | -1 | · | 3 | 31* | -1 | ? | 0.047* | 0.056* | 0.028* | 0.047* | 0.027*
COC(=O)c1ccccc1NC(=S)NC(NC(=O)COc1ccccc1)C(Cl)(Cl)Cl (stereo not given) | 14 | · | 1 | · | 0 | 0.0078 | ? | 0.031 | ? | 0.025* | 0.011
CCOc1ccc(NC(=O)C(C)NS(=O)(=O)c2ccc(NC(C)=O)cc2)cc1 (stereo not given) | -10 | 10 | 6 | 0.14 | -4 | · | · | · | · | · | ·
O=C(Nc1ccc(Br)cc1F)c1sccc1-n1cccc1 | -15 | · | 4 | -1.2 | 2 | 0.0078 | 0.0048 | 0.033 | 0.0082 | 0.02 | 0.011
C/C(=N\NC(=O)c1c(Br)c(C)nn1C)c1cccc(NC(=O)C2CCC2)c1 | -15 | 3 | 5 | -5.2* | · | 0.0055 | 0.0047 | 0.027 | 0.0071 | 0.017 | 0.0096
Cc1[nH]c2ccccc2c1C(=O)COC(=O)CCS(=O)(=O)c1ccccc1Cl | 8 | -1 | 3 | -3.1* | -1 | 0.01 | ? | 0.034 | 0.004 | 0.017* | 0.012
CCC(=O)N1CCN(c2ccc(OC)cc2[N+](=O)[O-])CC1 | 5 | 9 | 3 | · | 0 | · | · | · | · | · | ·
Cc1cc(NC(=O)CN2C(=O)NC(C)(c3ccc(Cl)cc3)C2=O)no1 (stereo not given) | -37 | 29 | 2 | -0.33 | 0 | · | · | · | · | · | ·
CC(C)CNC(=O)C(=O)NNC(=O)c1ccco1 | -10 | 2 | 2 | 0.62 | 2 | · | · | · | · | · | ·
CC(=O)c1cc(C#N)c(SCc2ccc([N+](=O)[O-])cc2)nc1C | 0 | 14 | 3 | -0.19 | -2 | · | · | · | · | · | ·
C/C(=N\NC(=S)NCc1ccccc1)c1ccccc1 | 62* | 1 | 3 | 7.8* | -1 | 0.01 | 0.043* | 0.031 | 0.015* | 0.07* | 0.011
COc1cccc(-c2nnc(NC(=O)c3ccccc3Br)o2)c1 | 4 | · | · | 2.8 | 0 | · | · | · | · | · | ·
S=C(Nc1ccccc1)Nc1nccs1 | · | · | · | 138* | 0 | 0.01* | 0.084* | 0.05* | 0.07* | 0.069* | 0.039*
O=C(NC1CCN(Cc2ccccc2)C1)c1cc(COc2ccc(F)cc2F)on1 (stereo not given) | 9 | · | 2 | · | -2 | 0.0064 | 0.0048 | ? | 0.0074 | 0.019 | 0.0099
CCc1cccc(NC(=O)C(NC(=O)C2CCCCC2)C(C)C)c1 (stereo not given) | -3 | -6 | 4 | 0.93 | · | · | · | · | · | · | ·
c1ccc2c(c1)[nH]c1c(N3CCSCC3)ncnc12 | 40 | -12 | 4 | · | · | · | · | · | · | · | ·
Cc1ccc(-c2nnc(SCC(=O)NC3CC3)n2N)cc1 | · | -21 | · | 0.76 | 0 | · | · | · | · | · | ·
COc1cc(C(C#N)N2CCC(c3ccccc3)=N2)ccc1O (stereo not given) | · | -12 | · | -3.3 | 1 | · | · | · | · | · | ·
O=C(OCc1ccccn1)c1ccc(COc2ccccc2Cl)o1 | 18 | 8 | 2 | -5.9* | 3 | 0.0058 | 0.0047 | 0.025* | 0.0069 | 0.013* | 0.0089
Cc1ccc(CNC(=O)c2cc(COc3c(F)cccc3F)on2)s1 | 21 | · | 1 | · | 0 | 0.0068 | 0.0064 | 0.033 | 0.0037 | 0.015* | 0.011
Cc1ccc2[nH]c(=O)c(CN(CCc3ccccc3)Cc3nnnn3CC3CCCO3)cc2c1 (stereo not given) | 2 | · | 2 | -4.3* | -1 | ? | 0.0053 | ? | 0.0072 | 0.017 | 0.011
Oc1c(C(c2cccs2)N2CCN(c3ccccc3)CC2)ccc2cccnc12 (stereo not given) | 7 | · | 4 | 0.093 | 15 | · | · | · | · | · | ·
SMILES | WT yeast gro inh | Pf gametocyte | MT stabilize HCS | KCC2 mod | bCat nuc transl | KCC2 sec1 | KCC2 bumet counter | KCC2 sec2 | HEK counter1 | KCC2 retest ouab | HEK293 Tl flux2
O=C1OC(Nc2ccc(F)c([N+](=O)[O-])c2)c2ccccc21 (stereo not given) | · | -8 | · | -0.37 | 1 | · | · | · | · | · | ·
O=C(N/N=C/c1ccc([N+](=O)[O-])o1)C1CC1 | -3 | -19 | 2 | -0.28 | -2 | · | · | · | · | · | ·
O=C(Nc1ccc2ccccc2c1)C(=O)C1C(=O)Nc2ccccc21 (stereo not given) | · | -13 | · | 25* | -1 | ? | 0.022* | ? | 0.018* | 0.021 | 0.017*
O=C(NC1CCCCCC1)c1ccc2nc3cc(Cl)ccc3c(=O)n2c1 | 2 | 20 | 3 | 0.78 | 1 | · | · | · | · | · | ·
CC[C@H](C)C(N)c1cn(C(CCCN=C(N)N)C(=O)N2CCNCC2)nn1 (stereo not given in full) | · | -47 | · | · | · | · | · | · | · | · | ·
O=C(N/N=C/c1ccc(-c2ccccc2)o1)c1ccccc1O | · | -6 | · | 80* | -3 | 0.025* | 0.092* | 0.032 | 0.035* | 0.052* | 0.013*
CCN(CC)C(=O)Oc1ccc(Br)cc1C(=O)Nc1ccc(F)cc1F | · | -16 | · | · | -2 | · | · | · | · | · | ·
COc1ccccc1C(=O)Nc1c2c(nn1-c1cccc(C)c1C)CS(=O)C2 (stereo not given) | 2 | 16 | 2 | 6.7* | · | 0.0068 | 0.0039 | 0.028 | ? | 0.018 | 0.0097
O=C(Nc1nnc(-c2ccc(F)cc2)o1)c1cccc([N+](=O)[O-])c1 | 76* | · | 2 | 48* | -2 | 0.033* | 0.09* | 0.044* | ? | 0.072* | 0.023*
CCOC(=O)NC(=S)Nc1ccc(OC)cc1 | -6 | · | 2 | 15* | -6 | 0.0078 | 0.021* | 0.035 | 0.016* | ? | 0.017*
